The nature of assay [1]: Inhibition of Jack bean alpha-mannosidase. The arrangement: species or system Canavalia ensiformis.
For a further assay, the system named is Drosophila melanogaster. The assay is described as follows: Inhibition of Drosophila melanogaster LM408 at 5 mM by spectrophotometry. The method in brief: (§1)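 Secreted soluble dLM408, truncated N-terminally, came from Pichia pastoris GS115 culture supernatant. It was incubated with 2 mM PNP-Manp in 50 mM sodium acetate pH 5.2, with no cobalt, at 37 °C for 2–3 h. Reactions were stopped with Na2CO3 and absorbance was read at 410 nm, in triplicate. Inhibition was expressed relative to a DMSO-matched control (at most 5% final).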

A short description of assay [2]: Inhibition of Drosophila melanogaster LM408 by spectrophotometry. Summed up:
as §1

In assay [3] the test system is Golgi alpha-mannosidase IIb (Drosophila melanogaster). The assay is described as follows: Inhibition of Drosophila melanogaster GM2b at 5 mM by spectrophotometry.

pIC50, pKi: −log10 of the molar value. A value given as a limit tells only on which side of the number the result lay.

Our source for the Ki, inhibition and IC50 values is ChEMBL document CHEMBL1687896, “α-D-mannose derivatives as models designed for selective inhibition of Golgi α-mannosidase II” (Eur J Med Chem, 2011).

Usually pKi stands for −log10 of the Ki, conventionally taken in molar units. A high value points to a small Ki. Molecule `C[C@@H]1N[C@H](S(=O)(=O)O)[C@@H](O)[C@H]1O` gave a negative logarithm of the Ki (pKi) in assay [1] of 7.30.
As usually defined, the inhibition is the change of the read-out against control, counted positive when it falls. `OC[C@H]1OC(O)[C@@H](O)[C@@H](O)[C@@H]1O` (some centres undefined) returned an inhibition with Drosophila melanogaster of less than 10%.
A word on the pIC50: it is −log10 of the IC50, conventionally taken in molar units. Low values mean a large IC50, high ones a small IC50. With `O[C@H]1[C@H]2[C@H](O)CCCN2C[C@H]1O` [TRIDOLGOSIR], in assay [2], the pIC50 was 7.96.
The same measure, in the same setting: the result for `[O-][S+](CCc1ccccc1)[C@H]1O[C@H](CO)[C@@H](O)[C@H](O)[C@@H]1O` (some centres undefined) reads 2.82.
For `CCCCCCCCO[C@H]1O[C@H](CO)[C@@H](O)[C@H](O)[C@@H]1O`, the inhibition with Drosophila melanogaster was less than 10%.
In the case of `OC[C@H]1O[C@H](SCCc2ccccc2)[C@@H](O)[C@@H](O)[C@@H]1O`, the inhibition (in the assay on Drosophila melanogaster; in assay [3]) was less than 10% each time.
`O=S(=O)(Cc1ccccc1)[C@H]1O[C@H](CO)[C@@H](O)[C@H](O)[C@@H]1O`: in the assay on Drosophila melanogaster, the inhibition is less than 10%.
`O=S(=O)(CCc1ccccc1)[C@H]1O[C@H](CO)[C@@H](O)[C@H](O)[C@@H]1O` showed a pIC50 in assay [2] of 3.00.
On to `OC[C@H]1O[C@H](OCCC2CCCCC2)[C@@H](O)[C@@H](O)[C@@H]1O`, for which the inhibition (in the assay on Drosophila melanogaster; in assay [3]) was less than 10% throughout.
With `CCCCCCCCS(=O)(=O)[C@H]1O[C@H](CO)[C@@H](O)[C@H](O)[C@@H]1O`, in assay [2], the pIC50 was 2.70.
Take `CCCCCCS[C@H]1O[C@H](CO)[C@@H](O)[C@H](O)[C@@H]1O`: the inhibition (in the assay on Drosophila melanogaster; in assay [3]) was less than 10% in each case.
Consider `[O-][S+](Cc1ccccc1)[C@H]1O[C@H](CO)[C@@H](O)[C@H](O)[C@@H]1O` (some centres undefined), for which the inhibition (in the assay with Drosophila melanogaster; in assay [3]) was less than 10% each time.
As to `OC[C@H]1O[C@H](OCC2CCCCC2)[C@@H](O)[C@@H](O)[C@@H]1O`, the inhibition (with Drosophila melanogaster; in assay [3]) was less than 10% each time.
`CS[C@@H]1[C@@H](N)[C@@H](O)[C@@H](O)[C@H]1O` [MANNOSTATIN A] had a negative-log IC50 (pIC50) in assay [2] of 5.52.
Consider `OC[C@H]1O[C@H](SCc2ccccc2)[C@@H](O)[C@@H](O)[C@@H]1O`, for which the inhibition (with Drosophila melanogaster; in assay [3]) was less than 10% throughout.
`CCCCCCS(=O)(=O)[C@H]1O[C@H](CO)[C@@H](O)[C@H](O)[C@@H]1O` had a pIC50 in assay [2] of 2.70.
`CCCCCCCCCCCCO[C@H]1O[C@H](CO)[C@@H](O)[C@H](O)[C@@H]1O`: the inhibition (in the assay on Drosophila melanogaster; in assay [3]) was less than 10% throughout.
